Consider 6 compounds from ChEMBL document CHEMBL1123134, “Diterpenoid sweeteners. Synthesis and sensory evaluation of stevioside analogues with improved organoleptic properties” (1985).

What all share (assay type): functional
For experiment [1], the species on record is Homo sapiens. The experiment in a line: Sensory evaluation was done at a concentration of 650 p.p.m. against property of bitterness. The procedure, abridged:
(§1)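 Aqueous sample solutions were tasted at about pH 7, so carboxylic acids were in ionized form.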

The species named for experiment [2] is Homo sapiens. The experiment in a line: Sensory evaluation was done for sweetness at a concentration of 650 p.p.m. against compound potency calculated on a molar basis. The procedure, abridged: (§2)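 Sweetness tasted in solutions held near pH ~7, so carboxylic acids are ionized. Potency is reported two ways: on a weight basis (Pw) and on a molar basis (Pm).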

Experiment [3] is filed under the species Homo sapiens. Kind of experiment: Sensory evaluation was done at a concentration of 650 p.p.m. against other properties. In a few lines:
as §1

The species entered for experiment [4] is Homo sapiens. The experiment in a line: Sensory evaluation was done for sweetness at a concentration of 650 p.p.m. against compound potency calculated on weight basis. In a few lines:
as §2

For experiment [5], the species on record is Homo sapiens. The experiment in a line: Sensory evaluation was done for sweetness at a concentration of 650 p.p.m. against sample intensity relative to 10% sucrose. The procedure, abridged:
as §2

Experiment [6] is filed under the species Homo sapiens. Kind of experiment: Sensory evaluation was done at a concentration of 650 p.p.m. against property of sweetness. In a few lines: as §1
For experiment [7], the species on record is Homo sapiens. The experiment in a line: Sensory evaluation was done at a concentration of 1000 p.p.m. against property of sweetness. The procedure, abridged: as §1
Experiment [8] is filed under the species Homo sapiens. Kind of experiment: Sensory evaluation was done for sweetness at a concentration of 1000 p.p.m. against compound potency calculated on a molar basis. The procedure, abridged: (§3)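 Solutions were tasted at about pH 7. Sweetness potency was expressed two ways: Pw, calculated on a weight basis, and Pm, calculated on a molar basis.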
The species named for experiment [9] is Homo sapiens. The experiment in a line: Sensory evaluation was done at a concentration of 1000 p.p.m. against property of bitterness. The procedure, abridged:
as §1

The species entered for experiment [10] is Homo sapiens. The experiment in a line: Sensory evaluation was done for sweetness at a concentration of 1000 p.p.m. against compound potency calculated on weight basis. In a few lines:
as §3

Experiment [11] is filed under the species Homo sapiens. The experiment in a line: Sensory evaluation was done for sweetness at a concentration of 1000 p.p.m. against sample intensity relative to 10% sucrose. The procedure, abridged:
as §1

Experiment [12] is filed under the species Homo sapiens. The experiment in a line: Sensory evaluation was done at a concentration of 1000 p.p.m. against other properties. In a few lines: as §1
For experiment [13], the species on record is Homo sapiens. Kind of experiment: Sensory evaluation was done at a concentration of 750 p.p.m. against property of sweetness. The procedure, abridged: as §1
For experiment [14], the species on record is Homo sapiens. The experiment in a line: Sensory evaluation was done for sweetness at a concentration of 750 p.p.m. against compound potency calculated on a molar basis. The procedure, abridged:
as §2

Experiment [15] is filed under the species Homo sapiens. The experiment in a line: Sensory evaluation was done at a concentration of 750 p.p.m. against property of bitterness. The procedure, abridged: as §1
Experiment [16] is filed under the species Homo sapiens. Kind of experiment: Sensory evaluation was done at a concentration of 750 p.p.m. against other properties. In a few lines:
as §1

For experiment [17], the species on record is Homo sapiens. The experiment in a line: Sensory evaluation was done for sweetness at a concentration of 750 p.p.m. against sample intensity relative to 10% sucrose. The procedure, abridged: as §2
For experiment [18], the species on record is Homo sapiens. Kind of experiment: Sensory evaluation was done for sweetness at a concentration of 750 p.p.m. against compound potency calculated on weight basis. In a few lines: as §2
Experiment [19] is filed under the species Homo sapiens. Kind of experiment: Sensory evaluation was done at a concentration of 500 p.p.m. against other properties. In a few lines:
as §1

The species named for experiment [20] is Homo sapiens. Kind of experiment: Sensory evaluation was done for sweetness at a concentration of 500 p.p.m. against compound potency calculated on weight basis. The procedure, abridged: as §2
For experiment [21], the species on record is Homo sapiens. Kind of experiment: Sensory evaluation was done at a concentration of 500 p.p.m. against property of bitterness. In a few lines:
as §1

Experiment [22] is filed under the species Homo sapiens. The experiment in a line: Sensory evaluation was done at a concentration of 500 p.p.m. against property of sweetness. The procedure, abridged:
as §1

The species entered for experiment [23] is Homo sapiens. Kind of experiment: Sensory evaluation was done for sweetness at a concentration of 500 p.p.m. against compound potency calculated on a molar basis. In a few lines:
as §2

Experiment [24] is filed under the species Homo sapiens. Kind of experiment: Sensory evaluation was done for sweetness at a concentration of 500 p.p.m. against sample intensity relative to 10% sucrose. The procedure, abridged: as §2

`C=C1C[C@@]23CC[C@H]4[C@@](C)(CCC[C@@]4(C)C(=O)OCCCP(=O)([O-])O)[C@@H]2CC[C@]1(O[C@@H]1O[C@@H](CO)[C@@H](O)[C@H](O)[C@@H]1O[C@@H]1O[C@@H](CO)[C@@H](O)[C@H](O)[C@@H]1O)C3.[Na+]`: the Sensory evaluation worked out at 8 in [1], 5 in experiment [3] and 87 in experiment [6]. Also, the Pm in experiment [2] was 280. Besides, the Pw in experiment [4] is given as 120. The Ip in [5] stood at 0.8.
`C=C1C[C@@]23CC[C@H]4[C@@](C)(CCC[C@@]4(C)C(=O)OC(CCN)C(=O)O)[C@@H]2CC[C@]1(O[C@@H]1O[C@@H](CO)[C@@H](O)[C@H](O)[C@@H]1O[C@@H]1O[C@@H](CO)[C@@H](O)[C@H](O)[C@@H]1O)C3` (stereo partly specified): the Sensory evaluation stood at 18 in [1], 3 in [3] and 79 in experiment [6]. In addition, in [2], the Pm is 360. Also, the Pw in experiment [4] was 170. Besides, the Ip in experiment [5] is listed as 1.1.
As for `CC1=CC(=O)NS(=O)(=O)O1` [ACESULFAME], the Sensory evaluation in experiment [7] was determined as 83; in [9], 16; in experiment [12], 1. In [8], the Pm is recorded as 55. Also, the Pw in experiment [10] is recorded as 100. The compound also displayed an Ip in experiment [11] of 1.
`COC(=O)[C@H](Cc1ccccc1)NC(=O)[C@@H](N)CC(=O)O` [ASPARTAME]: the Sensory evaluation in experiment [13] is reported as 100; in [15] it was 0; in experiment [16] it was 0. Besides, the Pm in [14] was 85. This compound gave an Ip in experiment [17] of 1. For the same compound, the Pw in [18] was 130.
Consider `C=C1C[C@@]23CC[C@H]4[C@@](C)(CCC[C@@]4(C)C(=O)O[C@@H]4O[C@H](CO)[C@@H](O)[C@H](O)[C@H]4O)[C@@H]2CC[C@]1(O[C@@H]1O[C@H](CO)[C@@H](O)[C@H](O)[C@H]1O[C@@H]1O[C@H](CO)[C@@H](O)[C@H](O)[C@H]1O)C3` [STEVIOSIDE], for which the Sensory evaluation in experiment [19] is 8; in [21], 30; in experiment [22], 62. Moreover, in [20], the Pw is reported as 190. Besides, in [23], the Pm is reported as 440. Moreover, the Ip in experiment [24] was 0.9.
Turning to `C=C1C[C@@]23CC[C@H]4[C@@](C)(CCC[C@@]4(C)C(=O)[O-])[C@@H]2CC[C@]1(O[C@@H]1O[C@@H](CO)[C@@H](O)[C@H](O)[C@@H]1O[C@@H]1O[C@@H](CO)[C@@H](O)[C@H](O)[C@@H]1O)C3.[Na+]` [Steviolbioside], the Sensory evaluation in experiment [7] turned out to be 65; in experiment [9] it was 35; in experiment [12] it was 0. The Pm in [8] is on record as 190. The Pw in experiment [10] was 100. In addition, in experiment [11], the Ip turned out to be 1.
